Published values pooled from the literature.
Lines come from different studies, so protocols differ.
Target: Tyrosine-protein kinase Fes/Fps (FES, Homo sapiens, UniProt P07332)

For `COc1cc(Cl)c(C(=O)N[C@@H](CN[C@H]2CC[C@@H](N)CC2)Cc2ccc(C#N)cc2)cc1-c1ccc(CN[C@H](C)c2ccc(C)cc2)o1`, the remaining activity was 94% (enzyme activity, inhibitor; 1 µM).
`CN([C@@H]1CCc2c(CC(=O)O)c3cc(S(C)(=O)=O)ccc3n2C1)S(=O)(=O)c1ccc(F)cc1` has a remaining binding of 92% (cell-free assay, competition with immobilised ligand; 1 µM).
For `c1nc2c(Nc3ccc4c(c3)OCCO4)nc(Nc3ccc4c(c3)OCCO4)nc2[nH]1`, the activity vs control was 62% (enzyme activity, inhibitor; 10 µM).
`O=C(Nc1cnn(-c2csc(C(=O)NC3COC3)c2)c1)Nc1ccccc1Cl` has a remaining activity of 99.3% (enzyme activity, inhibitor; 5 µM).
`Cc1cc(NC(=O)c2cccc3cc(-c4cccc5[nH]nc(N)c45)ccc23)ccc1F` gave an activity vs control of 97% (enzyme activity, inhibitor; 0.1 µM).
With `O=C1Nc2ccc(Cl)cc2C1=Cc1cc(Cl)c(O)c(Cl)c1` the remaining signal was 93.7% (cell-free assay; 0.5 µM).
`CC/C(=N\NC(=O)NCc1cccc(O)c1)c1ccc(O)c(C)c1O` gave an inhibition of 1.2% (enzyme activity, inhibitor; 0.1 µM).
`CS(=O)(=O)N1CCCC(NC(=O)[C@H](CCC2CCCCC2)NC(=O)c2ccc(CNC(=O)c3cnc4ccccn34)cc2)C1` (some centres unmarked) gave a remaining binding of 100% (cell-free assay, competition with immobilised ligand; 0.1 µM).
`O=C1NC(=O)c2cc(Nc3ccc(F)cc3)c(Nc3ccc(F)cc3)cc21` has a remaining signal of 99.5% (cell-free assay; 0.5 µM).
For `O=c1nc(-c2ccccn2)sc2ccccc12`, the remaining binding was 100% (cell-free assay, competition with immobilised ligand; 1 µM).
`CC(C)(C)c1nc(-c2cccc(NS(=O)(=O)c3c(F)cccc3F)c2F)c(-c2ccnc(N)n2)s1` has a remaining activity of 88% (enzyme activity, inhibitor, radiometric; 1 µM).
`C=CC(=O)Nc1cc(Nc2nccc(Nc3cc(Cl)c(F)cc3C(C)(C)O)n2)c(OC)cc1N1CC[C@@H](N(C)C)C1` gave an inhibition of 65% (enzyme activity, inhibitor; 1 µM).
`COc1cc2ncnc(Nc3ccc(Oc4ccccc4)cc3C)c2cc1OC` has an inhibition of 27% (enzyme activity, inhibitor; 1 µM).
With `Cc1ccc(C(=O)NCc2ccsc2)cc1C#Cc1cn(C(C)C)c2ncnc(N)c12` the activity vs control was 93% (enzyme activity, inhibitor; 1 µM).
The remaining binding of `C[C@@H]1CN(c2cc(-c3nn(C)c4ccc(OC5(C)CC5)cc34)ncn2)C[C@H](C)O1` is reported as 93% (cell-free assay, competition with immobilised ligand; 1 µM).
With `CC(C)(O)[C@H]1CC[C@H](Nc2ccc3ncc(-c4cccc(C(F)(F)F)c4)n3n2)CC1` the remaining activity was 95.4% (enzyme activity, inhibitor; 1 µM).
For `Nc1ncnc2occ(-c3ccc(NC(=O)Nc4cc(C(F)(F)F)ccc4F)cc3)c12`, the remaining signal was 4.1% (cell-free assay, inhibitor; 20 µM).
`CC1=C(C#N)[C@@H](c2ccc3[nH]nc(C)c3c2)C(C#N)=C(c2ccc(Cl)cc2)N1` has a remaining binding of 100% (cell-free assay, competition with immobilised ligand; 1 µM).
The remaining activity of `Cc1cnc(NC2CCOCC2)nc1-n1cnc(C(=O)NC(CN)c2cc(F)cc(Cl)c2)c1` (centres unmarked) is reported as 102% (enzyme activity, inhibitor, radiometric; 1 µM).
For `CNCc1ccc(-c2cc(-c3nc(-c4ccc(S(=O)(=O)C(C)C)cc4)cnc3N)on2)cc1`, the inhibition was 0% (enzyme activity, inhibitor; 2 µM).
For `C[C@@H]1CN(c2cc(-c3n[nH]c4ccc(OC5(C)CC5)cc34)ncn2)C[C@H](C)O1`, the remaining binding was 87% (cell-free assay, competition with immobilised ligand; 0.1 µM).
The remaining signal of `N#CCCc1ccc2c(c1)-c1[nH]c3ccc([N+](=O)[O-])cc3c1CC(=O)N2` is reported as 37.9% (cell-free assay; 0.5 µM).
With `CCCOc1ccc(OC)c(F)c1C(=O)c1ccc(C(=O)N[C@@H]2CNC[C@H]2NC(=O)c2ccc3[nH]ncc3c2)cc1` the remaining activity was 79% (enzyme activity, inhibitor; 10 µM).
